In ChEMBL document CHEMBL1799915, “Antitubercular chromones and flavonoids from Pisonia aculeata” (2011) one finds MIC data, which are given here for 14 compounds.

Molecules are shown by their SMILES. ≈ marks a conversion by molar mass, not a printed value.

The experiment has as its system Mycobacterium tuberculosis. In words: Antitubercular activity against Mycobacterium tuberculosis H37Rv after 2 weeks by agar plate assay. Type of experiment: functional. The following applies: 336 h. Summed up:
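Inoculum from colonies suspended in 7H9 broth, adjusted to McFarland no. 1, then diluted; 33 μL spotted per quadrant. Incubated 35 °C, 10% CO2. MIC = lowest concentration giving complete growth inhibition, read by eye.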

Compound `Cc1c(O)c(C)c2c(c1O)C(=O)C[C@@H](c1ccccc1O)O2` had a minimal inhibitory concentration (MIC) of 20 µg/mL (≈ 66.6 µM). As for `COc1cc(/C=C/C(=O)NC[C@H](O)c2ccc(O)cc2)ccc1O`, it took 50 µg/mL (≈ 152 µM) to inhibit growth (MIC). `COc1c(O)cc2c(c1O)C(=O)C[C@@H](c1ccccc1)O2` [DIHYDROOROXYLIN A] had an MIC of 50 µg/mL (≈ 175 µM).

The compound `CC[C@@H](CO)NCCN[C@@H](CC)CO` [ETHAMBUTOL] registered a minimal inhibitory concentration (MIC) of 6.25 µg/mL (≈ 30.6 µM).

Regarding `COc1cc(O)c2c(=O)cc(C)oc2c1` [EUGENIN], it took 103 µg/mL (≈ 500 µM) to inhibit growth (MIC). `Cc1c(O)c(C)c2occc(=O)c2c1O` [LEPTORUMOL] gave a minimum inhibitory concentration (MIC) of 82.9 µg/mL (≈ 402 µM). As for `Cc1cc(=O)c2c(O)cc(O)cc2o1` [NOREUGENIN], the minimal inhibitory concentration (MIC) stood at 110 µg/mL (≈ 572 µM). As for `COc1c(O)c(C)c2occ(-c3ccccc3O)c(=O)c2c1O` [PISONIANONE], the figure is ≥ 175 µg/mL; as for `COc1cc2occc(=O)c2c(O)c1OC` [PISONIN A], ≥ 100 µg/mL. Consider `COc1c(O)cc2oc(C)cc(=O)c2c1O` [PISONIN B], for which the MIC was found to be 25 µg/mL (≈ 113 µM). In turn, `COc1c(O)cc2occc(=O)c2c1O` [PISONIN C] came in with an MIC of 80 µg/mL (≈ 384 µM). As for `O=c1ccoc2cc3c(c(O)c12)OCO3` [PISONIN D], the minimal inhibitory concentration (MIC) was ≥ 236 µg/mL.

With `Cc1cc(=O)c2c(O)c3c(cc2o1)OCO3` [PISONIN E], the minimum inhibitory concentration (MIC) was ≥ 190 µg/mL. For `Cc1c(O)cc(O)c2c1O[C@H](c1ccccc1O)CC2=O` [PISONIVANONE] the value was 12.5 µg/mL (≈ 43.7 µM).

In general, MIC refers to the least concentration at which growth counts as inhibited. A lower MIC goes with greater potency.
